From ChEMBL document CHEMBL1141137, “Design and synthesis of tricyclic imidazo[4,5-b]pyridin-2-ones as corticotropin-releasing factor-1 antagonists” (J Med Chem, 2005)

Experiments:
[1] = target: T1, Corticotropin-releasing factor receptor 1 (Homo sapiens, UniProt P34998); test: Binding affinity for corticotropin-releasing factor-1 expressed in […] cells; type: cell-based
T1 sequence (P34998 whole entry): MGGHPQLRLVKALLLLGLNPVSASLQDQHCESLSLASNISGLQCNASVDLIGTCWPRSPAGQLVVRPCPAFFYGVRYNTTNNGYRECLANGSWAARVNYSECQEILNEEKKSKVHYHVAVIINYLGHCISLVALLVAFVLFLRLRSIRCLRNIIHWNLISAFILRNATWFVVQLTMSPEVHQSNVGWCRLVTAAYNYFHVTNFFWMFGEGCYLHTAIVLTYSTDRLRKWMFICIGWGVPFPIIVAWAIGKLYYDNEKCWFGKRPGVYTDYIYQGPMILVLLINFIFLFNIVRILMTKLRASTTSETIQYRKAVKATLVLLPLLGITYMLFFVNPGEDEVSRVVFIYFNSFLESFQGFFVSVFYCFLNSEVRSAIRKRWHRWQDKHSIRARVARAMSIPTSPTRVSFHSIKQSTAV
Method in brief: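 Cloned human CRF1 receptor expressed in […] cells. Radiolabeled sauvagine used as ligand. Ki derived from dose–response curves over 1 nM to 10 μM. Values are the mean of three or more independent determinations.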

[2] = target: T1, Corticotropin-releasing factor receptor 1; test: Inhibition of CRF stimulated cAMP production in CHO cells expressing CRF1 receptor; type: functional, cell-based
[3] = Concentration maximum in brain of rat was determined after 1 hr upon oral administration; type: ADME, organism-based; parameters: route oral
Method in brief: (§1)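 Male Sprague-Dawley rats given 10 mg/kg intravenously or orally. Plasma clearance, volume of distribution and terminal half-life taken from the iv arm. Plasma and brain Cmax taken after oral dosing. Oral bioavailability estimated. Brain exposure relative to plasma based on AUC (0–6 h).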

[4] = Concentration maximum in plasma of rat was determined after 1 h upon oral administration; type: ADME, organism-based; parameters: route oral; method in brief: as §1
[5] = Plasma clearance in rat was determined upon i.v. administration; type: ADME, organism-based; conditions: iv; method in brief: as §1
[6] = Oral bioavailability in Rat upon oral administration; type: ADME, organism-based; conditions: in vivo; method in brief: as §1
[7] = Terminal half life in rat was determined upon intravenous administration; conditions: in vivo
[8] = Volume distribution in rat was determined upon intravenous administration; conditions: in vivo
[9] = Terminal half life in rat was determined upon oral administration; type: ADME, organism-based; conditions: in vivo

| SMILES | Ki [1] | also measured |
| --- | --- | --- |
| CCCC(CCC)N1CCn2nc(-c3ccc(Cl)cc3Cl)c3nc(C)cc1c32 | 4.5 nM |  |
| CCCC(CCC)N1CCn2c(=O)n(-c3ccc(C(F)(F)F)cc3)c3nc(C)cc1c32 | 17 nM |  |
| CCCC(CCC)N1CCn2c(=O)n(-c3ccc(Cl)cc3Cl)c3nc(C)cc1c32 | 5.1 nM |  |
| CCCC(CCC)N1CCn2c(=O)n(-c3ccc(C(=O)OC)cc3)c3nc(C)cc1c32 | 920 nM |  |
| CCCC(CCC)N1CCn2c(=O)n(-c3ccc(OC)cc3)c3nc(C)cc1c32 | 2 nM | IC50 [2]: 71 nM; Cmax [3]: 1180 ng/g; Cmax [4]: 356 ng/mL; clearance [5]: 53.4 mL/min/kg; bioavailability [6]: 30%; half-life [7]: 1.6 h; Vd [8]: 7.2 L/kg |
| CCC(CC)N1CCn2c(=O)n(-c3ccc(OC)cc3C)c3nc(C)cc1c32 | 20 nM |  |
| CCCC(CCC)N1CCn2c(=O)n(-c3ccc(C(C)C)cc3Br)c3nc(C)cc1c32 | 1.1 nM |  |
| CCCC(CCC)N1CCn2c(=O)n(-c3ccc(S(C)(=O)=O)cc3)c3nc(C)cc1c32 | 460 nM |  |
| CCCC(CCC)N1CCn2c(=O)n(-c3ccccc3OC)c3nc(C)cc1c32 | 44 nM |  |
| CCCC(CCC)N1CCn2c(=O)n(-c3cccc(OC)c3)c3nc(C)cc1c32 | 130 nM |  |
| CCC(CC)N1CCn2c(=O)n(-c3ccc(C(F)(F)F)cc3)c3nc(C)cc1c32 | 170 nM |  |
| CCC(CC)N1CCn2c(=O)n(-c3ccc(OC)cc3)c3nc(C)cc1c32 | 8 nM |  |
| CCCC(CCC)N1CCn2c(=O)n(-c3ccc(OC)nc3)c3nc(C)cc1c32 | 60 nM |  |
| CCCC(CCC)N1CCn2c(=O)n(-c3ccc(OCC)cc3)c3nc(C)cc1c32 | 140 nM |  |
| CCCC(CCC)N1CCn2c(=O)n(-c3ccc(Cl)cc3)c3nc(C)cc1c32 | 12 nM |  |
| CCCCN1CCn2c(=O)n(-c3ccc(OC)cc3)c3nc(C)cc1c32 | 8800 nM |  |
| COc1ccc(-n2c(=O)n3c4c(cc(C)nc42)N(C(C)C)CC3)cc1 | > 10000 nM |  |
| CCCC(CCC)N1CCn2c(=O)n(-c3ccc(Cl)cn3)c3nc(C)cc1c32 | 23 nM |  |
| CCC(CC)N1CCn2c(=O)n(-c3ccc(Cl)cc3)c3nc(C)cc1c32 | 58 nM |  |
| COCC(COC)Nc1nc(C)nc2c(-c3ccc(Cl)cc3Cl)c(C)nn12 |  | half-life [9]: 16 h; Vd [8]: 22 L/kg |
| CCCCN(CC)c1nc(C)nc2c1c(C)cn2-c1c(C)cc(C)cc1C [CP-154526] |  | T1/2 [9]: 51 h; Vd [8]: 105 L/kg |
